According to ChEMBL document CHEMBL5260822, “Structure-based design and synthesis of 2,4-diaminopyrimidines as EGFR L858R/T790M selective inhibitors for NSCLC” (Eur J Med Chem, 2017):
The source made the active and inactive calls. The rule behind the calls is not given here.

Legend:
[1] = test system: A-431; experiment: Antiproliferative activity against human A-431 cells harboring wild type EGFR assessed as inhibition of cell proliferation incubated for 72 hrs by sulforhodamine B colorimetric assay; assay type: functional, cell-based; conditions: A-431, 72 h
[2] = test system: NCI-H1975; experiment: Inhibition of Akt signalling in EGF-stimulated human NCI-H1975 cells harboring EGFR L858R/T790M double mutant assessed as […] at 0.1 to 100 nM and measured after 2 hrs by Western blot analysis; assay type: cell-based; conditions: dose 0.1-100 nM
[3] = biological target: Insulin receptor (Homo sapiens) (UniProt P06213); experiment: Inhibition of INSR (unknown origin) at 1000 nM by DiscoverX KINOMEscan assay relative to control; values are per cent of control
[4] = biological target: Insulin-like growth factor 1 receptor (Homo sapiens) (UniProt P08069); experiment: Inhibition of IGF1R (unknown origin) at 1000 nM by DiscoverX KINOMEscan assay relative to control; values are per cent of control
[5] = biological target: MAP kinase-interacting serine/threonine-protein kinase 2 (Homo sapiens) (UniProt Q9HBH9); experiment: Inhibition of MKNK2 (unknown origin) at 1000 nM by DiscoverX KINOMEscan assay relative to control; values are per cent of control
[6] = test system: NCI-H1975; experiment: Antiproliferative activity against human NCI-H1975 cells harboring EGFR L858R/T790M double mutant assessed as inhibition of cell proliferation incubated for 72 hrs by sulforhodamine B colorimetric assay; assay type: functional, cell-based; conditions: NCI-H1975, 72 h
[7] = AUC (0 to infinity) in Sprague-Dawley rat at 10 mg/kg, po and measured after 24 hrs by LC-MS/MS analysis; assay type: ADME, organism-based; parameters: dose 10 mg/kg, time 24 hrs, route po; conditions: in vivo
Procedure, shortened: (§1)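 Male Sprague–Dawley rats (190–220 g) dosed by oral gavage at 10 mg/kg in 5% DMSO / 95% HP-β-CD aqueous solution (20%); iv reference arm at 1 mg/kg. Blood sampled at 0.25, 0.5, 1, 2, 4, 6, 8 and 24 h, centrifuged (8000 × g, 6 min), and plasma quantified by LC–MS/MS.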

[8] = Toxicity in BALB/c nude mouse xenografted with human NCI-H1975 cells harboring EGFR L858R/T790M mutant assessed as morphological changes in liver at 15 to 30 mg/kg, po for 18 days by hematoxylin and eosin staining based microscopic analysis; assay type: organism-based; conditions: in vivo, 432 h, dose 15-30 mg/kg, time 18 day
Procedure, shortened: (§2)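 H1975 subcutaneous xenografts were grown in female BALB/cA nu/nu mice (n = 6 per group), dosed at 15 or 30 mg/kg/day for 18 days or with vehicle. At the end the mice were sacrificed. Heart, kidney and liver were harvested, processed and stained with hematoxylin and eosin for routine histological examination.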

[9] = Toxicity in BALB/c nude mouse xenografted with human NCI-H1975 cells harboring EGFR L858R/T790M mutant assessed as morphological changes in kidney at 15 to 30 mg/kg, po for 18 days by hematoxylin and eosin staining based microscopic analysis; assay type: organism-based; conditions: in vivo, 432 h, dose 15-30 mg/kg, time 18 day; procedure, shortened: as §2
[10] = test system: Epidermal growth factor receptor (Homo sapiens), P00533 [L858R,T790M]; experiment: Inhibition of EGFR phosphorylation in EGF-stimulated human NCI-H1975 cells harboring EGFR L858R/T790M double mutant at 0.1 to 100 nM and measured after 2 hrs by Western blot analysis; assay type: cell-based; conditions: dose 0.1-100 nM
Procedure, shortened: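 Cells treated with compound for 2 h, then stimulated with EGF for 15 min and lysed. Lysates cleared at 12,000 × g (10 min, 4 °C), protein measured by Bradford assay, and equal amounts run on 8% SDS-PAGE and blotted to nitrocellulose. Probed for p-EGFR (Y1068), EGFR, p-ERK (T202/Y204), ERK, with tubulin or GAPDH as loading controls.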

[11] = test system: NCI-H1975; experiment: Antitumor activity against human NCI-H1975 cells harboring EGFR L858R/T790M mutant xenografted in BALB/c nude mouse assessed as tumor growth inhibition at 30 mg/kg, po for 18 days; assay type: functional; conditions: NCI-H1975, 432 h, time 18 day, read-out: TGI
Procedure, shortened: (§3)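 H1975 cells (1 × 10^6 in 0.1 mL PBS) injected subcutaneously into the right flank of female nude mice. At mean tumor volume of about 100 mm3 (roughly 18 days), mice randomized, n = 6 per group, and dosed once daily for 18 days against a vehicle group. Tumor volume (0.5 × L × W²) measured every 2–3 days; tumors weighed at sacrifice. Data given as mean ± SEM.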

[12] = biological target: Tyrosine-protein kinase JAK2 (Homo sapiens) (UniProt O60674); experiment: Inhibition of JAK2 (unknown origin) at 1000 nM by DiscoverX KINOMEscan assay relative to control; values are per cent of control
[13] = test system: NCI-H1975; experiment: Antitumor activity against human NCI-H1975 cells harboring EGFR L858R/T790M mutant xenografted in BALB/c nude mouse assessed as tumor growth inhibition at 15 mg/kg, po for 18 days; assay type: functional; conditions: NCI-H1975, 432 h, time 18 day, read-out: TGI; procedure, shortened: as §3
[14] = test system: Epidermal growth factor receptor (Homo sapiens), P00533 [L858R,T790M]; conditions: NCI-H1975, dose 10.0 nM, time 2.0 hrs
[15] = Volume of distribution at steady state in Sprague-Dawley rat at 1 mg/kg, iv and measured after 24 hrs by LC-MS/MS analysis; assay type: ADME, organism-based; conditions: in vivo, read-out: Vdss
[16] = Oral bioavailability in Sprague-Dawley rat at 10 mg/kg and measured after 24 hrs by LC-MS/MS analysis; assay type: ADME, organism-based; conditions: in vivo; procedure, shortened: as §1
[17] = biological target: Receptor tyrosine-protein kinase erbB-4 (Homo sapiens) (UniProt Q15303); experiment: Inhibition of ERBB4 (unknown origin) at 1000 nM by DiscoverX KINOMEscan assay relative to control; values are per cent of control
[18] = biological target: ALK tyrosine kinase receptor (Homo sapiens) (UniProt Q9UM73); experiment: Inhibition of ALK (unknown origin) at 1000 nM by DiscoverX KINOMEscan assay relative to control; values are per cent of control
[19] = test system: NCI-H1975; experiment: Antitumor activity against human NCI-H1975 cells harboring EGFR L858R/T790M mutant xenografted in BALB/c nude mouse assessed as tumor cell proliferation at 15 to 30 mg/kg, po for 18 days by Ki-67 staining based immunohistochemical analysis; assay type: functional, organism-based; conditions: dose 15-30 mg/kg, time 18.0 day
Procedure, shortened: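 H1975 xenograft tumors from nude mice (n = 6/group, daily dosing 18 days) were harvested, fixed in 10% formalin, paraffin-embedded and cut into 5 µm sections. Sections deparaffinized and incubated with primary anti-Ki-67 antibody at room temperature; immunoreactivity visualized with DAB.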

Sequence of Epidermal growth factor receptor (Homo sapiens), P00533 [L858R,T790M] (P00533 whole entry T790M/L858R, looked up): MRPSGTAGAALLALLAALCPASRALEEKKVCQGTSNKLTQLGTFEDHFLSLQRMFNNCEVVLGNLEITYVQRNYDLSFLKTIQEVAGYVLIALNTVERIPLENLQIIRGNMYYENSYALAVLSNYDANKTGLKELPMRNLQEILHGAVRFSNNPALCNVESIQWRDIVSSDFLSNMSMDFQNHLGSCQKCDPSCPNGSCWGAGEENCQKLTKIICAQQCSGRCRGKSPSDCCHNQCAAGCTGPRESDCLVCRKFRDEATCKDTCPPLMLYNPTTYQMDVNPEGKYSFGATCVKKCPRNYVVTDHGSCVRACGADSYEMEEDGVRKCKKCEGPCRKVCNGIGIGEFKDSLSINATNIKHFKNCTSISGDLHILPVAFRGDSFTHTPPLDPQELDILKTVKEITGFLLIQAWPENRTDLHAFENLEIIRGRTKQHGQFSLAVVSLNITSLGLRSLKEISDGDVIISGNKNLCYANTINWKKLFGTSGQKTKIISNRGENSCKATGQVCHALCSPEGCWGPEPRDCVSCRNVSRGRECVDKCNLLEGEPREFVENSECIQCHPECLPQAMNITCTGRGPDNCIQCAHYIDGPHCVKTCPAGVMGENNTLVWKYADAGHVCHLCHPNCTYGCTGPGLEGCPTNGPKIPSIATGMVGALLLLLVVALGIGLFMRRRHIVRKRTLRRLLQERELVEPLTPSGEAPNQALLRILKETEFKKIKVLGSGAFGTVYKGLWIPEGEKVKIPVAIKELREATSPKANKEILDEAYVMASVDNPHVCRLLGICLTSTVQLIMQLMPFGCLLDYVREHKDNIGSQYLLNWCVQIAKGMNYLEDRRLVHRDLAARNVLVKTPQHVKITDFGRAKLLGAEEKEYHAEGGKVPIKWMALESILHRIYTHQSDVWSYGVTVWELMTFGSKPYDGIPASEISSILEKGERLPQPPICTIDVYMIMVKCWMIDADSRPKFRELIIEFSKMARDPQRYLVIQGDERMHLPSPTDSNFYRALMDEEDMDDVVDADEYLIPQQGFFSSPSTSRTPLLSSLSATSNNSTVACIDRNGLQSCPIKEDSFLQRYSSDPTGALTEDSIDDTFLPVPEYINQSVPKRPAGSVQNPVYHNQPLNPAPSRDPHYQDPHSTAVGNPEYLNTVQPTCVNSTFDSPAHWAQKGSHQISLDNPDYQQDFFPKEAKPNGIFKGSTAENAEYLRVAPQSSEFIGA
Sequence of Insulin receptor (Homo sapiens) (P06213 28-758 limits assumed): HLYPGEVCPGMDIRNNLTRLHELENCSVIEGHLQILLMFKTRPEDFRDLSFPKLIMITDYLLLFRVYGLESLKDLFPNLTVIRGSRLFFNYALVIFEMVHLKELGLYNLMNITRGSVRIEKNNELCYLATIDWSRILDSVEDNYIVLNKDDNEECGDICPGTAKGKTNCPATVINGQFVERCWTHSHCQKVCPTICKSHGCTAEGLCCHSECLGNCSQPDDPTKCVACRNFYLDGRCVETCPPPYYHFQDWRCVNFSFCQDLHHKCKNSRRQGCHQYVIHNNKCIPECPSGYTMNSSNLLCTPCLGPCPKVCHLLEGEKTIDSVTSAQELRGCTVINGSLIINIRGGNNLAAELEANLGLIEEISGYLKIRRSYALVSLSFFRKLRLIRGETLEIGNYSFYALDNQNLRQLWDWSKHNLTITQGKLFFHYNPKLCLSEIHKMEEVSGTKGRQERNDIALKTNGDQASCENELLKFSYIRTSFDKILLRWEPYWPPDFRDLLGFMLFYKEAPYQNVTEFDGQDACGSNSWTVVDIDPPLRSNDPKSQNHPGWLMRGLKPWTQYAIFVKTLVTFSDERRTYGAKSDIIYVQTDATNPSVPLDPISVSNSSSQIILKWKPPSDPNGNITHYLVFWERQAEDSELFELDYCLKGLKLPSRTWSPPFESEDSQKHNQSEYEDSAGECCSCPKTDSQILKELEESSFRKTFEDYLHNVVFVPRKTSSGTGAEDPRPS
Sequence of Insulin receptor (Homo sapiens) (P06213 763-1382 limits assumed): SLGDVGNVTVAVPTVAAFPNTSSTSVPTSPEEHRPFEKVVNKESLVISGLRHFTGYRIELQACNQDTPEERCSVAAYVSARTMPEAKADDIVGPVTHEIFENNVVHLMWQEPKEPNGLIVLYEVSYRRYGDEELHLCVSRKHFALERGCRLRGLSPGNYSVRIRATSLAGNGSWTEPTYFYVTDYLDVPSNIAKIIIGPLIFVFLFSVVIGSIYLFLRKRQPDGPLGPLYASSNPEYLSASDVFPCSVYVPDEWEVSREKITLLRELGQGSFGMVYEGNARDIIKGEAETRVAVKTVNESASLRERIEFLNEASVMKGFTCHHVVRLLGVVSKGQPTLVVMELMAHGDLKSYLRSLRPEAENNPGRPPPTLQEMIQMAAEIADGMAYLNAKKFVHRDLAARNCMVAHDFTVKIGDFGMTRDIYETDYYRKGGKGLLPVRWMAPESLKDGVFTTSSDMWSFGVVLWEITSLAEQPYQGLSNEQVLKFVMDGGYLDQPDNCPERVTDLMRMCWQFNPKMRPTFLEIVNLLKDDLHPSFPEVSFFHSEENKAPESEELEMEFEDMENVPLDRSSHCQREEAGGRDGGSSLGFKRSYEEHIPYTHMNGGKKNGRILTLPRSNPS
Sequence of Tyrosine-protein kinase JAK2 (Homo sapiens) (O60674 whole entry): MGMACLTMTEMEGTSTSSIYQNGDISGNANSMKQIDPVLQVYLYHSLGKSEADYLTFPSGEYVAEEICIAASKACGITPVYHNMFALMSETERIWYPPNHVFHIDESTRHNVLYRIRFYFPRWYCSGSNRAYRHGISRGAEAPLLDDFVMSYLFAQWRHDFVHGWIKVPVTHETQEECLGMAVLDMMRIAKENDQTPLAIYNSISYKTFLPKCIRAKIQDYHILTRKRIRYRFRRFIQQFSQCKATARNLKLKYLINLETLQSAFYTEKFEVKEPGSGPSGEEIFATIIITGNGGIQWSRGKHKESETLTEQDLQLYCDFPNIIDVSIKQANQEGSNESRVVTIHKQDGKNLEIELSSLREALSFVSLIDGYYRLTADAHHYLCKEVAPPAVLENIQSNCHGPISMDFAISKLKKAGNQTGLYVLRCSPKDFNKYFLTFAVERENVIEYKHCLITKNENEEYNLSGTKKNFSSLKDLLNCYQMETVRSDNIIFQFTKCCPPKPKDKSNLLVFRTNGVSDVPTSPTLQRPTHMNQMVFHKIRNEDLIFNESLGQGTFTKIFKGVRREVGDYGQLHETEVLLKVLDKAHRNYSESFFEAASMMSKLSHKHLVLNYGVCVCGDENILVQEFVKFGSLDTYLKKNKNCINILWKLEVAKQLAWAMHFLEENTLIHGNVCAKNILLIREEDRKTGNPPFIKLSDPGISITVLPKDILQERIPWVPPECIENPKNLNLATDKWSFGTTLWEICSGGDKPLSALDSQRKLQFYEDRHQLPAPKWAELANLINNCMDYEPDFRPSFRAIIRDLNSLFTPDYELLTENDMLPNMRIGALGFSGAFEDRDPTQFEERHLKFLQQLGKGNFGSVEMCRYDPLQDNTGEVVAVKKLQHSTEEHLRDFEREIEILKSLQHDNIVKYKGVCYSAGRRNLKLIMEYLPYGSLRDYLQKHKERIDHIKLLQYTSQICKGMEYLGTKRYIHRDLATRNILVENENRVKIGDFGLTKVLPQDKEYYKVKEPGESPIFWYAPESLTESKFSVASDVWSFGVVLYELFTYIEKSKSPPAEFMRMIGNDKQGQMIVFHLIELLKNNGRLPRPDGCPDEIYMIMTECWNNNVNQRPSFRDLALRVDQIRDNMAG
Sequence of MAP kinase-interacting serine/threonine-protein kinase 2 (Homo sapiens) (Q9HBH9 whole entry, looked up): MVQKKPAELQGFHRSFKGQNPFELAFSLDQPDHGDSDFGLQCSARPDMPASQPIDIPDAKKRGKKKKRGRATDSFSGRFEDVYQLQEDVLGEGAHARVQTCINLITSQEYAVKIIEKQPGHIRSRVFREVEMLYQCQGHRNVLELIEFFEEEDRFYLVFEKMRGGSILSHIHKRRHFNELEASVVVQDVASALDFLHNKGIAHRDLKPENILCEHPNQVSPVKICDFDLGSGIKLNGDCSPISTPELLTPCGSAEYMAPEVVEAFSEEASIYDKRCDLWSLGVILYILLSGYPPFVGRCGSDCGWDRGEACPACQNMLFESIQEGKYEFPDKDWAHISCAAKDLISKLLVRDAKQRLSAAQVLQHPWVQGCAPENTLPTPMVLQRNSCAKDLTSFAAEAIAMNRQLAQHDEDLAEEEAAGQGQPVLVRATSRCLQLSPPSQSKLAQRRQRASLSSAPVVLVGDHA

Structure (SMILES): C=CC(=O)Nc1cc(Nc2ncc(Br)c(Nc3ccc4ccn(C)c4c3)n2)c(OC)cc1N1CCN(C)CC1
- IC50 [1]: 1.69 µM
- inhibition [2]: Dose-Dependent Effect
- residual activity [3]: < 10%
- residual activity [4]: > 35%
- residual activity [5]: < 10%
- IC50 [6]: 0.184 µM
- AUC [7]: 52.3 ng·h/mL
- Activity [8]: Non-Toxic
- Activity [9]: Non-Toxic
- inhibition [10]: Dose-Dependent Effect
- inhibition in vivo at 30 mg/kg [11]: 86%
- residual activity [12]: < 10%
- inhibition in vivo at 15 mg/kg [13]: 62%
- inhibition [14]: Active
- Vd [15]: 6.56 L/kg
- F [16]: 52.3%
- residual activity [17]: < 10%
- residual activity [18]: < 10%
- Activity [19]: Active
